{
  "source": "ChEMBL document CHEMBL5653631",
  "about": "“A Potent and Selective ULK1 Inhibitor Suppresses Autophagy and Sensitizes Cancer Cells to Nutrient Stress” (iScience, 2018)",
  "key": {"[1]": {"molecular_target": "Tyrosine-protein kinase BTK (Homo sapiens) (UniProt Q06187)", "experiment": "Inhibition of human recombinant BTK at 40 nM related to control ULK1"}, "[2]": {"molecular_target": "Tyrosine-protein kinase Lyn (Homo sapiens) (UniProt P07948)", "experiment": "Inhibition of human recombinant LYN at 40 nM in presence of ATP by radiometric assay relative to control"}, "[3]": {"molecular_target": "Cyclin-dependent kinase 3 (Homo sapiens) (UniProt Q00526)", "sequence (Q00526 whole entry, looked up)": "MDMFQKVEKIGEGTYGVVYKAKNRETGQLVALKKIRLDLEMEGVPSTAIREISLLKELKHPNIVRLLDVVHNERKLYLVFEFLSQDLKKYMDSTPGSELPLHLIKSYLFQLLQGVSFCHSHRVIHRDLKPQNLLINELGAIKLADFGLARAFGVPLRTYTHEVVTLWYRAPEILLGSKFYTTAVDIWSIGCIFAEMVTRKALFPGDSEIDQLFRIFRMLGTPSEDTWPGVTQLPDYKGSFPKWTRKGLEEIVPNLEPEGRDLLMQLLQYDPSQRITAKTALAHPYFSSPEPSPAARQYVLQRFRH", "experiment": "Inhibition of human recombinant CDK3 at 500 nM related to control ULK1"}, "[4]": {"molecular_target": "Proto-oncogene tyrosine-protein kinase receptor Ret (Homo sapiens) (UniProt P07949)", "sequence (P07949 whole entry)": "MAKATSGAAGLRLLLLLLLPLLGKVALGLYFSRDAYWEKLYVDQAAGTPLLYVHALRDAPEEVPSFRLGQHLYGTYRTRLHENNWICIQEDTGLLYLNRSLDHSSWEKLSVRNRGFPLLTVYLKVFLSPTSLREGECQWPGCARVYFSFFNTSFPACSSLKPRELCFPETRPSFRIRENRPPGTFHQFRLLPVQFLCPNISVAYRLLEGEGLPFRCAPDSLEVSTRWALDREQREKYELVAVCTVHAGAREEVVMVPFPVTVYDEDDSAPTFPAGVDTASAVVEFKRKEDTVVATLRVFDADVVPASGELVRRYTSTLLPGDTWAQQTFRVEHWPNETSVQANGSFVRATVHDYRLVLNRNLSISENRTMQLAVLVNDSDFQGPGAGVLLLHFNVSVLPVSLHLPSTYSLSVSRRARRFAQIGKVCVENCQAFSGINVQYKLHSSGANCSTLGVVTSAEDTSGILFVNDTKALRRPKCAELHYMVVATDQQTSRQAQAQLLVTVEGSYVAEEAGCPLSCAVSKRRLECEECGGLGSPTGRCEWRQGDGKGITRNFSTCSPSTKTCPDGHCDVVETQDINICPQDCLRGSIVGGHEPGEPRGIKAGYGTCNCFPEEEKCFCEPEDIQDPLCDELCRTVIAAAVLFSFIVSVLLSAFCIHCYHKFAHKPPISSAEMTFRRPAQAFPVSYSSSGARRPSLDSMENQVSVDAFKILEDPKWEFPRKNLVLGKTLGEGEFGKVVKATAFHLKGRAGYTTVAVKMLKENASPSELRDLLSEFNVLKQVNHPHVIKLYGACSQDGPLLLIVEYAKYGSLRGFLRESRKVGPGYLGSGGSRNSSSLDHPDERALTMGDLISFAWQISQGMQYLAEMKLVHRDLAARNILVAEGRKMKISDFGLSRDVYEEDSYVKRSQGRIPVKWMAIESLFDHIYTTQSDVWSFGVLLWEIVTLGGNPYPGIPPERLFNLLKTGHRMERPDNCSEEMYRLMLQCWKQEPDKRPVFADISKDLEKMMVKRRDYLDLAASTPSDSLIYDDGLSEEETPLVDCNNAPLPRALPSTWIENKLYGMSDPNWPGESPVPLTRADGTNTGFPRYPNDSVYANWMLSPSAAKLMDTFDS", "experiment": "Inhibition of human recombinant RET at 500 nM related to control ULK1"}, "[5]": {"molecular_target": "T1, Aurora kinase A (Homo sapiens) (UniProt O14965)", "T1 sequence (whole entry)": "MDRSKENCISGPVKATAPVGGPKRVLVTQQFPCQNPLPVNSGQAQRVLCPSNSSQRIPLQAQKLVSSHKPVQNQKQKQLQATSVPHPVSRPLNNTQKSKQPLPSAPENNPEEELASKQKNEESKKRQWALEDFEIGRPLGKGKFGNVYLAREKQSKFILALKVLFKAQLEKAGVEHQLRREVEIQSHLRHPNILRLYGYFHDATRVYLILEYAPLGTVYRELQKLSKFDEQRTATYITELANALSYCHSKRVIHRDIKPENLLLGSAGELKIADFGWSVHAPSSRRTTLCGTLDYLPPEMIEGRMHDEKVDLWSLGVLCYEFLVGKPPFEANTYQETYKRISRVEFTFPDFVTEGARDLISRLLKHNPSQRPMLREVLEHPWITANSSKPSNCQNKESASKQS", "experiment": "Inhibition of human recombinant AurA at 500 nM related to control ULK1", "how_it_was_run": "(§1)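 Panel of 327 recombinant human kinases, each assayed in vitro by radiometric activity assay in duplicate at a single inhibitor concentration per compound, chosen with reference to its ULK1 inhibition. Activity remaining was expressed as percent of vehicle control, and percent inhibition was calculated as 100 minus percent activity remaining.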"}, "[6]": {"molecular_target": "Receptor tyrosine-protein kinase erbB-4 (Homo sapiens) (UniProt Q15303)", "experiment": "Inhibition of human recombinant ErbB4 at 15 nM related to control ULK1"}, "[7]": {"molecular_target": "Tyrosine-protein kinase JAK1 (Homo sapiens) (UniProt P23458)", "sequence (P23458 whole entry)": "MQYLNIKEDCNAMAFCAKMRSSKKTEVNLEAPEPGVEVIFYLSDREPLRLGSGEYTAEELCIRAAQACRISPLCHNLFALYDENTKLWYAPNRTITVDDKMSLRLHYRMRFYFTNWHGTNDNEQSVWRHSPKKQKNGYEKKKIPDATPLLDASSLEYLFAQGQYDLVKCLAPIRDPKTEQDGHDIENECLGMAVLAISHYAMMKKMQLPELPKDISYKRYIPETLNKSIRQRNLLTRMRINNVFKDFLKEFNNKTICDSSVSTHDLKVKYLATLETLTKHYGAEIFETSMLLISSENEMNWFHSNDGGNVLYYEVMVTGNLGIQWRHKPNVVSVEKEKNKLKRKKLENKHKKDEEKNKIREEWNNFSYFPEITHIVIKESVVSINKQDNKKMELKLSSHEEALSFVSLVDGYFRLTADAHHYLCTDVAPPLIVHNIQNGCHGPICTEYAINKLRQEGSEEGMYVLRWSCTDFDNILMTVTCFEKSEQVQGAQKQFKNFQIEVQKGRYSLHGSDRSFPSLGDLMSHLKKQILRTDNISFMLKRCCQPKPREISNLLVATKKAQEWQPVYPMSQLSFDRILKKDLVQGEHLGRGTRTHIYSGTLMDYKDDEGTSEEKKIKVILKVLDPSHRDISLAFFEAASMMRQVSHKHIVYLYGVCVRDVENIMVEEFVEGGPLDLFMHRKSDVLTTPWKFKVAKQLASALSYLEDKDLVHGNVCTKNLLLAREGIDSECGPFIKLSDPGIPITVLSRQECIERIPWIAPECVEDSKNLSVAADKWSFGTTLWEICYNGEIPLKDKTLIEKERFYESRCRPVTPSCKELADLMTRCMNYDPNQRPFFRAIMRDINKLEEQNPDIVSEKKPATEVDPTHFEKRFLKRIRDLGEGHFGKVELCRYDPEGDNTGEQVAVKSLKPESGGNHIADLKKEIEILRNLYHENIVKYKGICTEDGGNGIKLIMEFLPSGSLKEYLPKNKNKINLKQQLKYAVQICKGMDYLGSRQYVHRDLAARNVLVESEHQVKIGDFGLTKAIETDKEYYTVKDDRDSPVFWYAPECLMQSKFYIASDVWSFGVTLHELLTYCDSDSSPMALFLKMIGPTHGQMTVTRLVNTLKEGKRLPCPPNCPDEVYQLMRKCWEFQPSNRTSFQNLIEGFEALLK", "experiment": "Inhibition of human recombinant JAK1 at 15 nM in presence of ATP by radiometric assay relative to control"}, "[8]": {"molecular_target": "5'-AMP-activated protein kinase catalytic subunit alpha-2 (Homo sapiens) (UniProt P54646)", "experiment": "Inhibition of human recombinant AMPKa2 at 15 nM related to control ULK1", "how_it_was_run": "as §1"}, "[9]": {"molecular_target": "T2, Serine/threonine-protein kinase D3 (Homo sapiens) (UniProt O94806)", "T2 sequence (whole entry)": "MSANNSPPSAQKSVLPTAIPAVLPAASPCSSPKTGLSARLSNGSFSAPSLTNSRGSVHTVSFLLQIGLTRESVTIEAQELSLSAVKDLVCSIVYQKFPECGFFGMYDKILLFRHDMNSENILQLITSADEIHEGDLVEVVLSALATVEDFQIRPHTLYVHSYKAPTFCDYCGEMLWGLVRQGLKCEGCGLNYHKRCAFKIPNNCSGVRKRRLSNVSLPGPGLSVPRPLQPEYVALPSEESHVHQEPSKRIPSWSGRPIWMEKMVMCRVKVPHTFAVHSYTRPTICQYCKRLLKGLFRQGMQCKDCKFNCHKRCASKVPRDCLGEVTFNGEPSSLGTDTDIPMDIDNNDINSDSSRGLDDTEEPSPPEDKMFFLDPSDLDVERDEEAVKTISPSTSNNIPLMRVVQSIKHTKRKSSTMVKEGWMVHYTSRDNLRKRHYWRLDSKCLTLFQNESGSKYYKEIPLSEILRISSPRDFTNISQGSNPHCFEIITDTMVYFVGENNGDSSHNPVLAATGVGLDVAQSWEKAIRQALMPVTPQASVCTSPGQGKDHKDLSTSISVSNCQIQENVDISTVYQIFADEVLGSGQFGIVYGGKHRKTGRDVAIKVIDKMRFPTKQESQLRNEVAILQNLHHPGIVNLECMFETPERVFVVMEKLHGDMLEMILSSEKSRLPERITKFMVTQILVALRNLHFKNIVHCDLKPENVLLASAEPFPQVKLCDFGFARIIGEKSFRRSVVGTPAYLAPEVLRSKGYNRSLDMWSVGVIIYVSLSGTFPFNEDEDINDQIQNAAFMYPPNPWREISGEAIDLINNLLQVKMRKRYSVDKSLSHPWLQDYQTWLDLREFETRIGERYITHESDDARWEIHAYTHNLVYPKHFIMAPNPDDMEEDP", "experiment": "Inhibition of human recombinant PKD3 at 15 nM in presence of ATP by radiometric assay relative to control"}, "[10]": {"molecular_target": "Cell division cycle 7-related protein kinase (Homo sapiens) (UniProt O00311)", "sequence (O00311 whole entry, looked up)": "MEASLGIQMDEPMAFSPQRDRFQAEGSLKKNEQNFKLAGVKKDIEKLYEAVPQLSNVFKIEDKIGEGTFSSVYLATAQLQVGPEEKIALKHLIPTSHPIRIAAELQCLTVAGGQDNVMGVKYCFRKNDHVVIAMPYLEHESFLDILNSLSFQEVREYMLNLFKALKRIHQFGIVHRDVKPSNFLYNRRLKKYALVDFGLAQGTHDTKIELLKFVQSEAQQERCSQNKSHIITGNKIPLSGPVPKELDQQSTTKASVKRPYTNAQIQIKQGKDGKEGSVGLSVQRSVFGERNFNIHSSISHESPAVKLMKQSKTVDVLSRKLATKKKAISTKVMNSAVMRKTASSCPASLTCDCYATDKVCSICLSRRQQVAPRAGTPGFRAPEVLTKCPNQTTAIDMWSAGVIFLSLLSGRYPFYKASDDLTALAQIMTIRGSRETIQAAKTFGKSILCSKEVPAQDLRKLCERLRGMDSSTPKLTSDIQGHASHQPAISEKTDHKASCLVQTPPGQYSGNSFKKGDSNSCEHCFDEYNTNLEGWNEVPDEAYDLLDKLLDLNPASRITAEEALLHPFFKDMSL", "experiment": "Inhibition of human recombinant CDC7 at 15 nM related to control ULK1"}, "[11]": {"molecular_target": "Interferon-induced, double-stranded RNA-activated protein kinase (Homo sapiens) (UniProt P19525)", "experiment": "Inhibition of human recombinant PKR at 15 nM related to control ULK1"}, "[12]": {"molecular_target": "T3, Mitogen-activated protein kinase kinase kinase 3 (Homo sapiens) (UniProt Q99759)", "T3 sequence (whole entry)": "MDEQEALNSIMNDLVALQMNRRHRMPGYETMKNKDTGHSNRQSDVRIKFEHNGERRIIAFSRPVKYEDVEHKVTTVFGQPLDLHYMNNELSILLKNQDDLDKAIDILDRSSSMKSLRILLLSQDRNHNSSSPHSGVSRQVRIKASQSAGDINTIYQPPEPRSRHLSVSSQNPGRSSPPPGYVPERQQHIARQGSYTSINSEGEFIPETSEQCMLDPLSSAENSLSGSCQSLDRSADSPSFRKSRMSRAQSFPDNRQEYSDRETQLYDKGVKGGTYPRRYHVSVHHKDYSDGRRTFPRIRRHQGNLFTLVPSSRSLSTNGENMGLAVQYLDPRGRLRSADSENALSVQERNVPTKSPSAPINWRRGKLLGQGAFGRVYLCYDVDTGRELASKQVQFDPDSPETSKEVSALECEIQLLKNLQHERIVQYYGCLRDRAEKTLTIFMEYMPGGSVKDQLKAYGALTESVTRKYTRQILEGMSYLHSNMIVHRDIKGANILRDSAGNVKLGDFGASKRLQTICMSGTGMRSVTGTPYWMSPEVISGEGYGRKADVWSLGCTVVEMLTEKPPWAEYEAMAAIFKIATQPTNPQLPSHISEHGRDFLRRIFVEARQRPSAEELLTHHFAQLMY", "experiment": "Inhibition of human recombinant MAP3K3 at 15 nM related to control ULK1"}, "[13]": {"molecular_target": "Cyclin-dependent kinase 5 (Homo sapiens) (UniProt Q00535)", "experiment": "Inhibition of human recombinant CDK5 at 15 nM in presence of ATP by radiometric assay relative to control"}, "[14]": {"molecular_target": "Transient receptor potential cation channel subfamily M member 7 (Homo sapiens) (UniProt Q96QT4)", "sequence (Q96QT4 whole entry)": "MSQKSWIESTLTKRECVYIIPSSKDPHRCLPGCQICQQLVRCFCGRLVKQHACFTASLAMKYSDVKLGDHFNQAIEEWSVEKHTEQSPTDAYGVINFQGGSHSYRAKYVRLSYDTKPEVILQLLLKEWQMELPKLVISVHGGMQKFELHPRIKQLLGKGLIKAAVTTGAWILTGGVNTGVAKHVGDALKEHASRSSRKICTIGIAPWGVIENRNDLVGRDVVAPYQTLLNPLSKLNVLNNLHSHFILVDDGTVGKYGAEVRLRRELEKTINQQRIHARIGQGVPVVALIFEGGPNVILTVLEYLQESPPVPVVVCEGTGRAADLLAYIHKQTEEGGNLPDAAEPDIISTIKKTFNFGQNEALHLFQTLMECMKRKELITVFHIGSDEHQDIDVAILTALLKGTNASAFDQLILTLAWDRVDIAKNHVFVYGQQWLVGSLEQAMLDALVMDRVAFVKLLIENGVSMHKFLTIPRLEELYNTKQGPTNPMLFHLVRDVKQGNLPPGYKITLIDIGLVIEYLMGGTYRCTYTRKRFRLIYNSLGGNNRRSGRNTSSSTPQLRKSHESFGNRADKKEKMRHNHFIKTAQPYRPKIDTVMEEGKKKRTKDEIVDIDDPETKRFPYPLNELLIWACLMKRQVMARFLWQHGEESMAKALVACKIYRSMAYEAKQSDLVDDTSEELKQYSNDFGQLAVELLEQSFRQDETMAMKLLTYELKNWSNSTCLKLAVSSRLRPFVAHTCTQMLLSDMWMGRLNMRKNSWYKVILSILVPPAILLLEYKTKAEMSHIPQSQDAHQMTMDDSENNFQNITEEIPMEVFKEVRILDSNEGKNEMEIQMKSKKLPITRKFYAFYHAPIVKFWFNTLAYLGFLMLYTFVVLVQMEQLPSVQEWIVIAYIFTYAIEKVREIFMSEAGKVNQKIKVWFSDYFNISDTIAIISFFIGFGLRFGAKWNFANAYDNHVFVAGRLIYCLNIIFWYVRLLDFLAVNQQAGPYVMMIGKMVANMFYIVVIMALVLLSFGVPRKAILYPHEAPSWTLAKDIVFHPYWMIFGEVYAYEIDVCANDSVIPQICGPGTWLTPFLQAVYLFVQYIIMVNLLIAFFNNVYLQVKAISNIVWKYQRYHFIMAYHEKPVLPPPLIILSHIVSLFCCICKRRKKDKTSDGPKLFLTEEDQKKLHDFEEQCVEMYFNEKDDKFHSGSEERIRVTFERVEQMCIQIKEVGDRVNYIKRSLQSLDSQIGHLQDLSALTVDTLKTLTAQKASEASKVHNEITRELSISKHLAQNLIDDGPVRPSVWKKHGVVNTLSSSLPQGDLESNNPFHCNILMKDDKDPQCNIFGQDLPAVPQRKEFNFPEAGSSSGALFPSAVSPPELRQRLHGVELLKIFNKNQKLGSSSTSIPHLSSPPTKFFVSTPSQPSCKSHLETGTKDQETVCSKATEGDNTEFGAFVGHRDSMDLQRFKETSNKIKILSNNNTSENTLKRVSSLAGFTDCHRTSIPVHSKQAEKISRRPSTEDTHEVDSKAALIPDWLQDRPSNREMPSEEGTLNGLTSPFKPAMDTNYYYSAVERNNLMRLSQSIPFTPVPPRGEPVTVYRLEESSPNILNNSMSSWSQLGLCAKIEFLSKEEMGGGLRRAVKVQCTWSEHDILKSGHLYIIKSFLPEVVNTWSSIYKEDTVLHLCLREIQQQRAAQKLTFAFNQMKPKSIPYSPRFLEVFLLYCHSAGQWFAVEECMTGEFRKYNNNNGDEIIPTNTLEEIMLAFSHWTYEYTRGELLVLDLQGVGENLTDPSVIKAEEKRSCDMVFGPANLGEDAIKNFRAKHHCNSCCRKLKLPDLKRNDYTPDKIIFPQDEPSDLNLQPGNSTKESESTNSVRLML", "experiment": "Inhibition of human recombinant ChaK1 at 15 nM related to control ULK1"}},
  "data": [
    {"smiles": "O=C(N[C@@H](C1CC1)C(F)(F)F)c1cc(-c2cnn3cc(-c4ccc(F)cc4)cnc23)cs1", "values": [
      {"measurement": "fold change (FC)", "setting": "[1]", "value": 0},
      {"measurement": "inhibition", "setting": "[2]", "value": 18, "unit": "%"}
    ]},
    {"smiles": "CNC(=O)c1ccccc1Oc1nc(Nc2cc(OC)c(OC)c(OC)c2)ncc1Br", "values": [
      {"measurement": "fold change (FC)", "setting": "[3]", "value": 0.01},
      {"measurement": "fold change (FC)", "setting": "[4]", "value": 0.04},
      {"measurement": "fold change (FC)", "setting": "[5]", "value": 1.08}
    ]},
    {"smiles": "CC(C)[C@H](NC(=O)c1cc(-c2cnn3cc(-c4ccc(OCCN5CCCCC5)cc4)cnc23)cs1)C(F)(F)F", "values": [
      {"measurement": "fold change (FC)", "setting": "[6]", "value": 0},
      {"measurement": "inhibition", "setting": "[7]", "value": 0, "unit": "%"},
      {"measurement": "fold change (FC)", "setting": "[8]", "value": 0.94},
      {"measurement": "inhibition", "setting": "[9]", "value": 7, "unit": "%"},
      {"measurement": "fold change (FC)", "setting": "[10]", "value": 0.09},
      {"measurement": "fold change (FC)", "setting": "[11]", "value": 0.02},
      {"measurement": "fold change (FC)", "setting": "[12]", "value": 0.03},
      {"measurement": "inhibition", "setting": "[13]", "value": 23, "unit": "%"},
      {"measurement": "fold change (FC)", "setting": "[14]", "value": 0.14}
    ]}
  ]
}
